# Data reported in paper PMC12780024 (Nature Communications, 2025).
# Square brackets hold non-standard residues; d marks the D form. Ends that are not written are not given here. Hyp = O=C(O)[C@@H]1C[C@@H](O)CN1
# T1: GST-BAM1 (LRR repeats of BARELY ANY MERISTEM 1, N-terminal GST fusion) (Arabidopsis thaliana)
# T1 sequence (O49545 whole entry, looked up): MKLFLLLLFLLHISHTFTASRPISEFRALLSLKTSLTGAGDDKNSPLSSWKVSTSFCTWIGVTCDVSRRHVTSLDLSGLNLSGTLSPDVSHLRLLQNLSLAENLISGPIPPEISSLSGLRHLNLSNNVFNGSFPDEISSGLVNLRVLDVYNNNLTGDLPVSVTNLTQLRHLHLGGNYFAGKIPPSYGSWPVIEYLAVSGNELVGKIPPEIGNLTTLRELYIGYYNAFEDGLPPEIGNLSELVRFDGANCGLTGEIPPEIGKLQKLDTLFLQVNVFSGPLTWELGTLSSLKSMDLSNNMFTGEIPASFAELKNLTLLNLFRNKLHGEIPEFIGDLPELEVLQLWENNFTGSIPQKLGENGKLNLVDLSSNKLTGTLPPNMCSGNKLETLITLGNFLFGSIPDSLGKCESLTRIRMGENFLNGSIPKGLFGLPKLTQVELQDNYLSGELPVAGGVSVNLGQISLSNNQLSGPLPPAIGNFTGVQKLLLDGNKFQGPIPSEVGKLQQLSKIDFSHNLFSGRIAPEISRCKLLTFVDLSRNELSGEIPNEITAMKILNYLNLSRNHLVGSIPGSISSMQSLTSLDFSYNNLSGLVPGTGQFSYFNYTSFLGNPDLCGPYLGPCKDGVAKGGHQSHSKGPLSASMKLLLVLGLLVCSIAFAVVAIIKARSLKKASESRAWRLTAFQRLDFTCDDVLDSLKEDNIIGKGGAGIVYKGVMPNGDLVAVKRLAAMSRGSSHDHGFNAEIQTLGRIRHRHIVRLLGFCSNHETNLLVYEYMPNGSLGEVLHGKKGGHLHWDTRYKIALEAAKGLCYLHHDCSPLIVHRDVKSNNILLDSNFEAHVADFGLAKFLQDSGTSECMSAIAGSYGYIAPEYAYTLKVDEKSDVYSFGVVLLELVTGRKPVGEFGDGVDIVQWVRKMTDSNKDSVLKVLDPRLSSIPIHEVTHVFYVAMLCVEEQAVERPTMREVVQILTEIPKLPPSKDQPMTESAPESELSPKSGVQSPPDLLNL
# T2: GST-GHR1 (LRR repeats of GUARD CELL HYDROGEN PEROXIDE-… 1, N-terminal GST fusion) (Arabidopsis thaliana)
# T2 sequence (C0LGQ9 whole entry, looked up): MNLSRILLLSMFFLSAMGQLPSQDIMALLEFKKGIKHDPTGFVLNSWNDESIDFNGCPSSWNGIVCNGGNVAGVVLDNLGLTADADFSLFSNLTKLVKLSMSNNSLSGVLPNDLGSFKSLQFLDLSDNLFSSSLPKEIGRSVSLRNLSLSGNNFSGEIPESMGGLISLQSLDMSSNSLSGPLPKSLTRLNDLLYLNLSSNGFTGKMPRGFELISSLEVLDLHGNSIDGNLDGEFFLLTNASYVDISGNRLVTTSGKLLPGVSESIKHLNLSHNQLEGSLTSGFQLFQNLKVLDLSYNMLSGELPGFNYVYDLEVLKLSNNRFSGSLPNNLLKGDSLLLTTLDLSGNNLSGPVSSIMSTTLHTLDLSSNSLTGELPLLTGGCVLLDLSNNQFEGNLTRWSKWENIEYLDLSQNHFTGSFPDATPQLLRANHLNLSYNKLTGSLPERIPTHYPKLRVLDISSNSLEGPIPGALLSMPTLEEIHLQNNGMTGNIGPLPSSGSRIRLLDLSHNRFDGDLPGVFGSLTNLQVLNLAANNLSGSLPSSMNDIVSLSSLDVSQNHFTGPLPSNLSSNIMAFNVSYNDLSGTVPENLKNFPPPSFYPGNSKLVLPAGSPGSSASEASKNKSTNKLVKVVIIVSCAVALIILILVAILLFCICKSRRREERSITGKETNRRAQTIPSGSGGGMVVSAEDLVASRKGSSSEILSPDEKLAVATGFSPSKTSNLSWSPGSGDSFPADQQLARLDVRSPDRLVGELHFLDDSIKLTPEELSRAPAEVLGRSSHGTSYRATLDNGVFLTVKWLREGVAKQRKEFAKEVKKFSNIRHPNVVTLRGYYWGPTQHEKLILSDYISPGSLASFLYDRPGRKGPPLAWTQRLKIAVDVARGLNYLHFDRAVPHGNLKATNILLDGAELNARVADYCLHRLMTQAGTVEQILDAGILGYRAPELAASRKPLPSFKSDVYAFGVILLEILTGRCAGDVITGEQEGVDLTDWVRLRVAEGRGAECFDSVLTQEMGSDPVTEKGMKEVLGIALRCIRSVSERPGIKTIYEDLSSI
# Experiments:
# [1] = system: stomata (guard cells) of Arabidopsis leaves; experiment: Stomatal aperture measurement; format: cell-based, Arabidopsis thaliana
# Outline: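 Abaxial epidermis peeled from leaves of 3–4-week-old plants. Pore width and length measured by light microscopy and expressed as W/L ratio. n = 15 per time point, at least three independent experiments.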
# [2] = system: Arabidopsis leaves; experiment: Time-resolved stomatal conductance; format: in vivo, Arabidopsis thaliana
# Outline: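 Plants grown in short days (10/14 h) at 22 °C. Detached leaves equilibrated in an LI-6800 chamber until gsw was stable, then given 2 µM ABA. Chamber settings: 200 µmol m−2 s−1 light (90% red, 10% blue), 22 °C, 75% RH, 400 ppm CO2, […]. Time-resolved gsw reported as mean ± s.d. of at least three biological replicates.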
# [3] = system: H2O2 accumulation in rosette leaves; experiment: DAB staining of H2O2 in leaves; format: in vivo, Arabidopsis thaliana; conditions: 2 h
# Outline: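 Four-week-old rosette leaves treated 2 h with test peptide (100 µM) or hormone control (1 µM), then immersed in freshly prepared 100 µg/ml DAB in the dark for 8 h. Fixed and bleached in ethanol/acetic acid/glycerol (3:1:1), rinsed with distilled water, and photographed on a white background for H2O2 staining.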
# [4] = system: SRK2E; experiment: Protein mobility shift assay; format: cell-based, Arabidopsis thaliana; conditions: wild type protoplasts, 1 μM, 30 min, Phos-Tag; diminished by phosphatase
# Outline: (§1)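 Mesophyll protoplasts (6 × 10^4) transfected with 10 µg 35S::kinase-GFP plasmid and kept 18 h at 21 °C in W5 under continuous light. Treated with 1 µM peptide or ABA for up to 30 min, frozen, ground and lysed (Tris pH 7.5 buffer). Cleared lysate run on Phos-Tag SDS-PAGE and blotted with anti-GFP; tubulin as internal control. For dephosphorylation, lysate incubated with λ-phosphatase at 30 °C for 30 min, with or without NaF/NaVO3 inhibitors.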
# [5] = system: SRK2D; experiment: Protein mobility shift assay; format: cell-based, Arabidopsis thaliana; conditions: wild type protoplasts, 1 μM, 30 min, Phos-Tag; diminished by phosphatase
# Outline: as §1
# [6] = cited from earlier work
# [7] = molecular target: BAM1 extracellular domain; experiment: Isothermal titration calorimetry; format: binding, Arabidopsis thaliana; conditions: read-out: dissociation constant (Kd); ITC, MicroCal ITC200, 37 °C, 1 mM CLE5p into 0.1 mM GST-BAM1, 20 mM Tris-HCl pH 7.5, 25 mM NaCl, 5% glycerol; One Set of Sites; ± fitting errors; repeated twice
# Outline: (§2)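 Recombinant GST-fused receptor protein, gel-filtered into titration buffer, titrated at 37 °C with sequential injections of test peptide at 180 s intervals. Cell stirred at 800 rpm, reference power 5 µcal/s. GST alone served as negative control. Data fitted to a one-set-of-sites model to give Kd, stoichiometry N, ΔG, ΔH and -TΔS.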
# [8] = molecular target: GHR1 extracellular domain; experiment: Isothermal titration calorimetry; format: binding, Arabidopsis thaliana; conditions: read-out: dissociation constant (Kd); ITC, MicroCal ITC200, 37 °C, 1 mM CLE5p into 0.1 mM GST-GHR1, 20 mM Tris-HCl pH 7.5, 25 mM NaCl, 5% glycerol; One Set of Sites; ± fitting errors; repeated twice
# Outline: as §2
# [9] = system: Arabidopsis seedlings (primary root); experiment: Primary root growth inhibition / LRR-RLK screening; format: in vivo, Arabidopsis thaliana; conditions: 0.75 µM CLE5p
# Outline: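 Arabidopsis lrr-rlk mutant seedlings were germinated on 1/2MS agar for 3 days. They were then transferred to 1/2MS agar containing 0.75 µM test peptide. Primary root length was measured after 3 days of peptide treatment.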
# [10] = molecular target: T1, GST-BAM1 (LRR repeats of BARELY ANY MERISTEM 1, N-terminal GST fusion) (Arabidopsis thaliana); experiment: ITC
# [11] = molecular target: T2, GST-GHR1 (LRR repeats of GUARD CELL HYDROGEN PEROXIDE-… 1, N-terminal GST fusion) (Arabidopsis thaliana); experiment: ITC
molecule,measurement,setting,value
"CC1=CC(=O)CC(C)(C)[C@@]1(O)/C=C/C(C)=C\C(=O)O [ABA, abscisic acid]",stomatal closure,"[1]; cle5-1 and bam1-3ghr1 leaves, 2 µM ABA, 30 min",failed to induce stomatal closure
same,stomatal conductance response to ABA,"[2]; 35S::SRK2E(Triple A)/srk2e leaves, 2 µM ABA",insensitive to the ABA treatment
same,stomatal conductance response to ABA,"[2]; 35S::SRK2E/srk2e leaves, 2 µM ABA, compared to srk2e",decreased rapidly
same,stomatal conductance response to ABA,"[2]; bam1-3, ghr1, bam1-3ghr1 leaves, 2 µM ABA",insensitive to the ABA-induced reduction of stomatal conductance
same,stomatal conductance response to ABA,"[2]; cle5-1 leaves, 2 μM ABA",insensitive to ABA treatment
same,stomatal conductance response to ABA,"[2]; pGC1::CLE5/cle5-1 leaves (stomata-specific CLE5), 2 μM ABA",sufficient to elicit ABA-induced stomatal closure
same,stomatal conductance response to ABA,"[2]; wild type and pCLE5::CLE5/cle5-1 leaves, 2 μM ABA",began to close their stomata promptly after ABA application
same,H2O2 accumulation (DAB staining),[3]; 1 µM ABA,induced H2O2 accumulation
same,SRK2E-GFP mobility shift (phosphorylation),[4],a distinct band shift was detected
same,SRK2D-GFP mobility shift (phosphorylation),[5],a distinct band shift was detected
same,stomatal closure,[6],induce rapid stomatal closure
"CLE5p: mature CLE5 dodecapeptide, hydroxyproline at residues 4 and 7, non-arabinosylated (RVS[Hyp]GG[Hyp]DPQHH)",stomatal closure,[1]; rbohDrbohF double mutant leaves,induced stomatal closure
same,Kd,[7],2.52 µM
same,Kd,[8],7.39 µM
same,H2O2 accumulation (DAB staining),"[3]; 100 µM CLE5p, detached leaves",no hydrogen peroxide (H2O2) accumulation
same,"root growth inhibition, in words","[9]; bam1-3, ghr1, bam1-3ghr1 seedlings",Neither single bam1-3 and ghr1 nor double bam1-3ghr1 mutants showed significant growth defects
same,"root growth inhibition, in words",[9]; bam3 and wild type seedlings,sensitive to the CLE5p-induced root growth inhibition
"CLE25p: root-derived CLE peptide transported from roots to leaves (RKVPNGPDPIHN; ends and bridges not checked; UniProt Q8LFL4 58-69, looked up)",drought stress response,"[6]; root-derived, transported from roots to leaves",promotes drought stress resistance by stimulating ABA biosynthesis
RVS[Hyp]GG[Hyp]DPQHH [CLE5 dodecapeptide (CLE5p)],Kd,[10],2.52 µM
same,Kd,[11],7.39 µM
